This is an account of results in ChEMBL document CHEMBL1641461, “Azaindoles as potent CRTH2 receptor antagonists” (Bioorg Med Chem Lett, 2011).

Structures are written as SMILES.

Series [1] addresses T1, Prostaglandin D2 receptor 2 (Homo sapiens, UniProt Q9Y5Y4).
T1 sequence (Q9Y5Y4 whole entry): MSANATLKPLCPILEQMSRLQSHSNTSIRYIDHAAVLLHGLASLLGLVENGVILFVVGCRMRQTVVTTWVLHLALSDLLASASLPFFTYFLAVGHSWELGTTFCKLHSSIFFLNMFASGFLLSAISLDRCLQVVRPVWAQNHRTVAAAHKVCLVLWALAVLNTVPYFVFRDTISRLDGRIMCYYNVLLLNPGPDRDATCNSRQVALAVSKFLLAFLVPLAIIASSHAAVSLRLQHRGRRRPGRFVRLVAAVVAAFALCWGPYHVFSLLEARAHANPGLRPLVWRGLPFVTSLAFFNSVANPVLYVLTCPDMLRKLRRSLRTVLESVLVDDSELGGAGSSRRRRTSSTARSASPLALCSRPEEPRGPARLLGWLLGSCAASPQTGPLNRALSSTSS
Put plainly: Displacement of radioligand from human CRTH2 expressed in HEK293 cells by competitive binding assay. Format: cell-based. The method, boiled down:
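Radioligand competition binding on membranes from HEK293 (EBNA) cells stably expressing hCRTH2, in 10 mM HEPES/KOH. Mean of two or more experiments.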

Series [2] concerns the target T2, Prostaglandin D2 receptor (Homo sapiens, UniProt Q13258).
T2 sequence (Q13258 whole entry): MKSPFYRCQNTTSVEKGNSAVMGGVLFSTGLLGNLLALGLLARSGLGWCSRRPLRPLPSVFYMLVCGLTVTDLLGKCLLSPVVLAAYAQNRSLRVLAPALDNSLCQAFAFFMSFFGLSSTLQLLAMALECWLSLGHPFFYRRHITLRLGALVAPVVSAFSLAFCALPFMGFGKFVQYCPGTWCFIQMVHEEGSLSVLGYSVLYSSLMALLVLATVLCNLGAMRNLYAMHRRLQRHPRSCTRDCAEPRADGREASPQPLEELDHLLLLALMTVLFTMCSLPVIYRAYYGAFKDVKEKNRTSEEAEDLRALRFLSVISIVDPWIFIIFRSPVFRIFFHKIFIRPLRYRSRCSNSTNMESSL
Put plainly: Displacement of radioligand from prostanoid DP receptor expressed in HEK293 cells by competitive binding assay. The format is cell-based.

In a further series the target is T3, Thromboxane A2 receptor (Homo sapiens, UniProt P21731).
T3 sequence (P21731 whole entry): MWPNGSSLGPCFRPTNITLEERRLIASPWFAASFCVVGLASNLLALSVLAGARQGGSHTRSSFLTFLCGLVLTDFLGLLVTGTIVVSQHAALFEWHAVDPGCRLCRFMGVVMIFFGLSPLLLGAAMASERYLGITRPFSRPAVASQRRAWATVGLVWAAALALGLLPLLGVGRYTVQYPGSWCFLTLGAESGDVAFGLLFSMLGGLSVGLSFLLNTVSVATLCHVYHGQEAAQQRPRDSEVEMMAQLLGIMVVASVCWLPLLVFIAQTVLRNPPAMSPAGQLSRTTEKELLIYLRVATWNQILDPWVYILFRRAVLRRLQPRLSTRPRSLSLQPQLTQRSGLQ
The series is described as follows: Displacement of radioligand from prostanoid TP receptor expressed in HEK293 cells by competitive binding assay. Format: cell-based.

Series [3] has as its target T1, Prostaglandin D2 receptor 2. The series is described as follows: Antagonist activity at human CRTH2 expressed in HEK293 cells assessed as inhibition of forskolin-induced increase intracellular [125I]cAMP level by scintillation proximity assay. The format is functional, cell-based. The method, boiled down:
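Intracellular cAMP measured by ¹²⁵I-cAMP scintillation proximity assay in Hank's balanced salt solution with 25 mM HEPES and forskolin. Values are the mean of two or more experiments.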
A general note: Changes in cAMP serve as a functional read-out for many G protein-coupled receptors.

The nature of series [4]: Bioavailability in Sprague-Dawley rat at 5 mg/kg, po and 1 mg/kg, iv. The format is ADME, organism-based. As to conditions: in vivo. The method, boiled down:
(§1)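 Rats dosed PO at 5 mg/kg (5 mL/kg) in 0.5% methocel and IV at 1 mg/kg (1 mL/kg) in 60% PEG 200; n = 2.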

The nature of series [5]: Clearance in Sprague-Dawley rat at 5 mg/kg, po and 1 mg/kg, iv. Format: ADME, organism-based. Conditions: in vivo. The method, boiled down:
as §1

Series [6] in a line: Volume of distribution in Sprague-Dawley rat at 5 mg/kg, po and 1 mg/kg, iv. Format: ADME, organism-based. As to conditions: in vivo. The procedure, abridged:
as §1

Series [7] in a line: Half life in Sprague-Dawley rat at 5 mg/kg, po and 1 mg/kg, iv. The format is ADME, organism-based. As to conditions: in vivo. The procedure, abridged: as §1
Series [8] is described as follows: (§2) Bioavailability in Sprague-Dawley rat at 1 mg/kg, iv. The format is ADME, organism-based. Conditions: Sprague-Dawley, in vivo.
Another series has as its target Cytochrome P450 2C9 (Homo sapiens, UniProt P11712). Put plainly: Inhibition of CYP2C9. The format is ADME. The procedure, abridged:
(§3)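 CYP2C9 and CYP3A4 inhibition IC50 values, averaged over at least two experiments.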

Another series addresses Cytochrome P450 3A4 (Homo sapiens, UniProt P08684). Put plainly: Inhibition of CYP3A4. Format: ADME. The method, boiled down:
as §3

In the next series the test system is Rattus norvegicus. Described as §2. Format: ADME, organism-based. Conditions: in vivo.

Chain of Cytochrome P450 3A4 (P08684 whole entry): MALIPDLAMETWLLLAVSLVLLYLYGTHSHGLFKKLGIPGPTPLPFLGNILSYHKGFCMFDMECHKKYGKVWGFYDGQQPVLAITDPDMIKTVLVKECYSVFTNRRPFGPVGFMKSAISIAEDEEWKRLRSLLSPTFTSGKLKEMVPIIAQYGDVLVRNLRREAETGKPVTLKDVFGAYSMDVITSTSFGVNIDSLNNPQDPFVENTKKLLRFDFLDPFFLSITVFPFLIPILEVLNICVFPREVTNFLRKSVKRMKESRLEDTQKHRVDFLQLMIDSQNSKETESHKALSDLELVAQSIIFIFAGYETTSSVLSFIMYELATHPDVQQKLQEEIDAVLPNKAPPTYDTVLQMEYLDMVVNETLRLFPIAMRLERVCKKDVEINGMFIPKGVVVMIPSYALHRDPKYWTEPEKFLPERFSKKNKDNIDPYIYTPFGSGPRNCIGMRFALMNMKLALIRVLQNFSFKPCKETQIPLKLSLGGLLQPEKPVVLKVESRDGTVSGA
Chain of Cytochrome P450 2C9 (P11712 whole entry): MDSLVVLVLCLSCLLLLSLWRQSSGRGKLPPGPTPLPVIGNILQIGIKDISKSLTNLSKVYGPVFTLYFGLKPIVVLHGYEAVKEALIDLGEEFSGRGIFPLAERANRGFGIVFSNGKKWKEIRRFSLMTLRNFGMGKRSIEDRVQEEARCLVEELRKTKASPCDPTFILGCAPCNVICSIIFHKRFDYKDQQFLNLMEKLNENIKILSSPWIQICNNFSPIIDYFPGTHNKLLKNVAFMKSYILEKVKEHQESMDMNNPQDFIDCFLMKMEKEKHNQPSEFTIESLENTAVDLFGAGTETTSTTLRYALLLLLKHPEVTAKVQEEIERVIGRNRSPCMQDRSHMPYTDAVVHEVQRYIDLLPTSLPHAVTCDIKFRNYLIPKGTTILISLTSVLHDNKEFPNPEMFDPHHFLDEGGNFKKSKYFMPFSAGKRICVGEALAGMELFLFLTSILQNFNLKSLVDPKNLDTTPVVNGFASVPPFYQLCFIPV

In general, Ki refers to a dissociation constant, usually derived from enzyme kinetics or from competition with a known ligand. A lower Ki goes with higher affinity. Regarding `CN([C@@H]1CCc2c(CC(=O)O)c3ncccc3n2C1)S(=O)(=O)c1ccc(F)cc1`, the Ki in series [1] is 7.19 µM; in series [2], > 1.3 µM; on Thromboxane A2 receptor, > 7 µM.

The term IC50 denotes the midpoint of a concentration-inhibition curve. As for `CN([C@@H]1CCc2c(CC(=O)O)c3ccc(Cl)nc3n2C1)S(=O)(=O)c1ccc(F)cc1`, the figures for the Ki (in series [1]; in series [2]; on Thromboxane A2 receptor) were 0.0018 µM, > 18 µM and > 27 µM, respectively. Also, the IC50 in series [3] worked out at 0.0032 µM.

For orientation: half-life means the time in which the quantity being followed falls by half. A higher half-life goes with slow loss. In the case of `CN(C(=O)C1(c2ccc(F)cc2)CC1)[C@@H]1CCc2c(CC(=O)O)c3cccnc3n2C1`, the values for the inhibition constant (Ki) (in [1]; in [2]; on Thromboxane A2 receptor) were 0.0036 µM, > 3.7 µM and > 6.8 µM, respectively. Also, the 50% inhibitory concentration (IC50) in [3] came out at 0.0075 µM. In [4], the bioavailability stood at 63%. Further, in series [5], the clearance was 12 mL/min/kg. Besides, the Vd in [6] is 2.2 L/kg. The compound also had a half-life in [7] of 3.1 h.

Regarding `C[C@H](C(=O)N(C)[C@@H]1CCc2c(CC(=O)O)c3cccnc3n2C1)c1ccc(F)cc1`, the Ki in series [1] is 0.0211 µM; in [2] it was > 12 µM; on Thromboxane A2 receptor, > 22 µM. Further, the IC50 in series [3] came out at 0.0738 µM.

With `CN([C@@H]1CCc2c(CC(=O)O)c3ccccc3n2C1)S(=O)(=O)c1ccc(F)cc1` [MK-7246], the bioavailability in series [8] was found to be 138%. In series [5], the clearance was 3.9 mL/min/kg. Further, the Vd in series [6] came out at 1.15 L/kg. In [7], this compound gave a half-life of 4.1 h.

Consider `CN(C(=O)C1(c2ccc(F)cc2)CCC1)[C@@H]1CCc2c(CC(=O)O)c3cccnc3n2C1`, for which the Ki in series [1] was 0.0034 µM; in series [2] it was > 4 µM; at Thromboxane A2 receptor, > 7.2 µM. Also, in series [3], the half-maximal inhibitory concentration (IC50) amounted to 0.0047 µM. In addition, the bioavailability in series [4] was determined as 20%. The compound also returned a clearance in [5] of 28 mL/min/kg. The same compound had a Vd in [6] of 4.58 L/kg. The compound further gave a half-life in [7] of 2.1 h.

On to `CN(C(=O)C1(c2ccc(F)cc2)CC1(C)C)[C@@H]1CCc2c(CC(=O)O)c3cccnc3n2C1` (stereo partly specified), for which the values for the Ki (in series [1]; in series [2]; at Thromboxane A2 receptor) were 0.0051 µM, > 4 µM and > 7.2 µM, respectively. Moreover, the IC50 in [3] is 0.0044 µM.

For the compound `CN([C@@H]1CCc2c(CC(=O)O)c3cccnc3n2C1)S(=O)(=O)c1ccc(F)cc1`, the Ki in series [1] is 0.0033 µM; in series [2] it was > 47 µM; at Thromboxane A2 receptor, > 22 µM. For the same compound, the results for the IC50 (in series [3]; on Cytochrome P450 2C9; on Cytochrome P450 3A4) were 0.0034 µM, > 50 µM and > 50 µM, respectively. Also, in series [4], the bioavailability stood at 50%. In [5], this compound displayed a clearance of 0.4 mL/min/kg. This compound gave a Vd in [6] of 0.23 L/kg. For the same compound, in [7], the half-life was 7.5 h.

Take `CN([C@@H]1CCc2c(CC(=O)O)c3ccc(-c4ccc(F)cc4)nc3n2C1)S(=O)(=O)c1ccc(F)cc1`: the figures for the inhibitory constant (Ki) (in series [1]; in [2]; at Thromboxane A2 receptor) were 0.0019 µM, > 3.8 µM and > 1 µM, respectively. The IC50 in series [3] worked out at 0.0036 µM.

With `C[C@@H](C(=O)N(C)[C@@H]1CCc2c(CC(=O)O)c3cccnc3n2C1)c1ccc(F)cc1`, the Ki in series [1] was 0.0034 µM; in [2] it was > 38 µM; at Thromboxane A2 receptor, > 71 µM. The IC50 in [3] is 0.0057 µM; on Cytochrome P450 2C9 it was > 50 µM; against Cytochrome P450 3A4, > 50 µM. Also, the bioavailability in series [4] stood at 84%. This compound also returned a clearance in series [5] of 3.6 mL/min/kg. Also, the Vd in series [6] is 0.67 L/kg. This compound gave a half-life in series [7] of 4 h.

As for `CN(C(=O)C(C)(C)c1ccc(F)cc1)[C@@H]1CCc2c(CC(=O)O)c3cccnc3n2C1`, the figures for the Ki (in series [1]; in [2]; at Thromboxane A2 receptor) were 0.0047 µM, > 10 µM and > 21 µM, respectively. In [3], the IC50 came to 0.0035 µM. This compound showed a F with Rattus norvegicus of 156%. The same compound yielded a clearance in [5] of 21 mL/min/kg. Besides, the Vd in [6] worked out at 1.54 L/kg. The compound further showed a half-life in series [7] of 1.9 h.

Regarding `CN([C@@H]1CCc2c(CC(=O)O)c3ccncc3n2C1)S(=O)(=O)c1ccc(F)cc1`, the Ki in [1] was 0.139 µM; in series [2], > 12 µM; on Thromboxane A2 receptor, > 22 µM. In series [3], the IC50 turned out to be 0.351 µM.

In the case of `CN(C(=O)C1(c2ccc(F)cc2)CCOCC1)[C@@H]1CCc2c(CC(=O)O)c3cccnc3n2C1`, the Ki is 0.0115 µM in series [1], > 4 µM in series [2] and > 7.2 µM at Thromboxane A2 receptor. The IC50 in [3] is 0.007 µM.

Regarding `CN([C@@H]1CCc2c(CC(=O)O)c3cnccc3n2C1)S(=O)(=O)c1ccc(F)cc1`, the Ki in series [1] is 6.72 µM; in series [2] it was > 3.4 µM; on Thromboxane A2 receptor it was > 6.8 µM.

For the compound `CN(C(=O)C1(c2ccc(F)cc2)CCCC1)[C@@H]1CCc2c(CC(=O)O)c3cccnc3n2C1`, the Ki in series [1] is 0.0039 µM; in series [2], > 4 µM; on Thromboxane A2 receptor, > 7.2 µM. For the same compound, the IC50 in series [3] is 0.0045 µM. In series [4], the bioavailability was 38%. Moreover, the clearance in series [5] worked out at 18 mL/min/kg. For the same compound, the Vd in series [6] was 1.72 L/kg. Further, the half-life in series [7] was 11.6 h.
